# High-throughput results deposited in PubChem BioAssay by several laboratories.
# Hits are enriched below; roughly 2% of the tested compounds scored in any of these assays.
# FLuc inh counter: firefly luciferase enzyme inhibitors, primary screen, artefact control for luciferase-based inhibitor screens, biochemical, luminescence, ATPLite; 10 min; AID 1006, 2008; Luciferin 4-monooxygenase (Photinus pyralis), P08659; inhibition, % at 10 µM; 200,000 compounds, 1.5% hits;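 active means inhibition above about 50% when tested at 10 µM, limit read from the data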
# Target sequence (P08659 whole entry, looked up): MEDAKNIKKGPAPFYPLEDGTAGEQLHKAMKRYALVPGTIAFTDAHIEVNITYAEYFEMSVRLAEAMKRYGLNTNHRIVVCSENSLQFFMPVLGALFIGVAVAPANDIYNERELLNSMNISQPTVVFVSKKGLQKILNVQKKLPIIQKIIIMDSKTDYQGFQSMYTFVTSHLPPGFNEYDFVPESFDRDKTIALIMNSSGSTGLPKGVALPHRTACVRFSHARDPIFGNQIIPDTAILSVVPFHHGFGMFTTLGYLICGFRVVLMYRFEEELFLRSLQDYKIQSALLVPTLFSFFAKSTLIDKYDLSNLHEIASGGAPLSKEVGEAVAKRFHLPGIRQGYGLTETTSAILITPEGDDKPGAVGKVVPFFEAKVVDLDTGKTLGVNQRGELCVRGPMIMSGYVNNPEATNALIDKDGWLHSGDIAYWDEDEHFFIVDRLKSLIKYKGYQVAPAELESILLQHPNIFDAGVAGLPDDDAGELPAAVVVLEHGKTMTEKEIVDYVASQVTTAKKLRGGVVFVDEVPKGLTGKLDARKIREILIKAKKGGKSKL
# TRAIL sens C8: viability loss with TRAIL in NB7+C8 cells, primary screen, TRAIL sensitizer project, cell-based, ATPlite luminescence | inhibition (viability loss, TRAIL sensitization), % at 10 µM | 360,000 compounds, 1% hits | AID 624354, 2012;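 active means compounds causing at least 50% loss of cell viability in the single-dose screen, relative to plate controls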
# PPC-1+TRAIL kill: compounds killing PPC-1 cancer cells with TRAIL present, primary screen, TRAIL potentiator project, ATPLite luminescence, uHTS; PPC-1 cells + TRAIL, ATPLite viability luminescence; 220,000 compounds, 0.41% hits; cell killing (% activity), % at 4 µM or 5 µM;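 active means cell killing above 50% in the first pass at 4 µM, then a duplicate retest at 5 µM averaging 50% or more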;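 further: plate controls were cells with TRAIL plus DMSO for no effect and medium-only wells lacking cells for full effect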
# HSP90 refold inh: HSP90 inhibitors, primary screen, cell lysate, luminescence | AID 1789, 2009 | 290,000 compounds, 0.91% hits | Rabbit reticulocyte lysate, luciferase refolding luminescence, 3 h | inhibition, % at 5.6 µM | Heat shock protein HSP 90 (rabbit reticulocyte lysate; luciferase refolding);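 active means inhibition above the screen-wide mean plus 3 SD, computed separately per campaign, cut at about 16% in these data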;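 further: 0% = DMSO wells and 100% = 60 µM geldanamycin wells; inhibitors lower the luminescence because luciferase stays unfolded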
# FLuc stim CS: FLuc activators, initial screening, artefact control for FLuc-dependent activation tests, biochemical, ATPlite luminescence. Luciferin 4-monooxygenase (Photinus pyralis), P08659. ATPlite luciferase biochemical, 10 min; 0 = ATP-free wells, 1 = DMSO control. activation factor at 10 µM. 200,000 tested, under 10 active. AID 1027, 2008;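 active means luciferase activation factor, scaled between plate controls, of at least 2 with compound at 10 µM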
#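 Material: luciferase plus luciferin reagent, cell-free. Medium: PBS buffer for ATP. Also added: ATP substrate, dispensed from a 10.24 µM working solution in PBS. Doses: test compounds dosed from 2 mM stocks in 100% DMSO. Incubation: 10 min post-reagent at room temperature. Technique: light output (luminescence). Read-out basis: luminescence gain marking luciferase activators.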
# The depositor's hits bear a star; . = not tested or not shown.
SMILES,FLuc inh counter,TRAIL sens C8,PPC-1+TRAIL kill,HSP90 refold inh,FLuc stim CS
CCOC(=O)N1CCC(N2Cc3cccc(C(=O)Nc4cc(F)ccc4F)c3C2=O)CC1,-6,27,56*,-1,1.1
CCN1CCN(c2ccc(S(=O)(=O)N3CCOCC3)cc2NC(=O)c2cccc([N+](=O)[O-])c2)CC1,.,-13,.,.,.
CCOC(=O)c1cnc2c(-c3ccc(Cl)cc3)cnn2c1C,57*,51*,.,0,0.4
Nc1nccc(-c2cc(-c3ccc(Cl)cc3Cl)no2)n1,.,69*,36,0,.
N#Cc1c(NC(=O)c2ccccc2)sc2c1CCCCC2,55*,53*,36,7,0.4
CCOC(=O)/C(=C(/C)N)C1CC(=O)NC1=O (stereo not drawn),.,-12,.,.,.
Cc1ccc(NC(=O)c2ccc3nc[nH]c3c2)c(O)c1,50*,5,31,-1,0.5
CCc1ccc(C2C(C(=O)O)c3ccccc3C(=O)N2C)cc1 (stereo not drawn),-12,0,16,4,1.1
CCN(CC)C(=O)Cn1cc(SCC(=O)NCc2ccco2)c2ccccc21,-1,-9,14,-2,1
O=C1c2c(O)ccc(O)c2C(=O)c2c(NCCNCCO)ccc(NCCNCCO)c21,.,82*,.,.,.
O=C(NCC1CCCO1)c1cc(-c2ccccc2)on1 (stereo not drawn),4,2,7,1,1
NS(=O)(=O)c1ccc(CCNC(=O)COC(=O)C2COc3ccccc3O2)cc1 (stereo not drawn),.,0,.,.,.
O=C(N/N=C/c1ccc2c(c1)OCO2)c1ccc2c(c1)OCCO2,80*,34,26,-1,0.2
Cc1ccccc1N1C(N)=NC(N)=NC1(C)C,-1,.,15,-1,1
CCOC(=O)c1ccc(N2C(=O)C3C(/C=C/c4ccccc4)OC4(C(=O)c5ccccc5C4=O)C3C2=O)cc1 (stereo not drawn),-8,-10,55*,-2,1.1
O=C(O)c1cc(-c2cc(C(=O)O)c3ccccc3n2)nc2ccccc12,.,.,.,-2,.
COc1ccc(NC(=O)c2ccc3c(c2)OCO3)cc1Cl,61*,35,41,1,0.4
O=C(O)c1ccc(N=Nc2c(O)[nH]c3ccc(Br)cc23)cc1,.,-10,.,18*,.
O=c1[nH]cnc2c1ncn2C1OC(CO)CC1F (stereo not drawn),.,-4,.,.,.
O=c1c(Br)c(Br)cnn1-c1ccccc1,-4,97*,33,-8,1
Cc1cc(-c2ccccc2)nc(N/N=C/c2ccccc2)n1,.,65*,.,-2,.
C=C1CC(COc2ccc3c(C)c(Cl)c(=O)oc3c2)(c2ccccc2)OC1=O (stereo not drawn),.,90*,.,.,.
Cc1cccc(C(C)C)c1NC(=O)COC(=O)CN1C(=O)C2CC=CCC2C1=O (stereo not drawn),.,-11,.,.,.
COC(=O)[C@]12CCCCC=C1N(CCC1=CCCCC1)C(=O)[C@H](CC(=O)NCc1cccc3ccccc13)C2,.,18,.,.,.
COc1ccc(-c2[nH]ncc2CN2CCC(OCc3cccnc3)CC2)c(F)c1,-4,-5,17,0,1
SMILES,FLuc inh counter,TRAIL sens C8,PPC-1+TRAIL kill,HSP90 refold inh,FLuc stim CS
CC(=O)c1c(C)[nH]c(C(=O)Nc2nc(-c3ccc(Cl)cc3)cs2)c1C,-2,13,22,-5,1
C#Cc1ccc([C@H]2C=C(C(=O)Nc3ccccc3)O[C@@H](OCc3ccc(CO)cc3)C2)cc1,.,89*,13,.,.
CCN1CCN(C(=S)NC(=O)c2cccs2)CC1,.,-21,.,-1,.
CC(C)CC(=O)Nc1ccc2nn(-c3ccccc3)nc2c1,32,18,26,-4,0.7
O=C(NCC1CCCO1)c1nn2c(C(F)(F)F)cc(-c3ccc(Br)o3)nc2c1Br (stereo not drawn),.,20,.,-2,.
Cc1ccc(C(=O)COC(=O)c2cccs2)cc1,92*,40,15,-4,0.1
CSc1nnc(-c2ccccc2SC)o1,2,-6,5,3,1
C=C(C1=CCN(S(=O)(=O)C(C)(C)C)[C@@H]1CCO)c1ccccc1,.,6,.,.,.
Cc1cc(OCc2nc3ccccc3s2)ccc1N,.,17,18,3,.
O=C1NC[C@@H](CCCCN2C[C@H](Cc3ccc(O)cc3)N(CCc3ccccc3)C(=O)C2=O)N(Cc2ccccc2)C1=O,.,-8,.,.,.
O=C1C(F)=CC(COC(c2ccccc2)(c2ccccc2)c2ccccc2)OC1n1cc(F)c(=O)[nH]c1=O (stereo not drawn),.,89*,.,.,.
c1ccc(-c2ccc(-c3cn4c(n3)CCC4)cc2)cc1,65*,72*,50,8,0.3
Cc1cc(C(=O)COC(=O)[C@H](C)NC(=O)c2ccco2)c(C)n1Cc1ccco1,56*,1,14,-1,0.4
CCCCN(C=O)c1c(CC)nc2ccc(C(=O)NCCCN3CCCC3=O)cn12,.,4,.,.,.
O=C(N/N=C/c1ccc(N2CCOCC2)cc1)c1ccc(NS(=O)(=O)c2cccs2)cc1,36,21,30,0,0.6
CCOC(=O)c1c2c(n(C)c1C)C(=O)C(=O)c1ccc(Br)cc1-2,.,97*,.,0,.
COc1ccccc1/C=N/OC(=O)c1ccc(F)cc1,74*,-10,16,-2,0.3
CCOc1cc(/C=N/NC(=O)C(O)(c2ccccc2)c2ccccc2)ccc1OC(=O)c1ccco1,.,-25,.,.,.
O=C(COc1ccccc1F)Nc1cc(S(=O)(=O)Nc2cccc(Cl)c2)ccc1O,.,-10,.,.,.
CC(C)(C)OC(=O)NCc1ccc(CNC(=O)c2[nH]cnc2C(=O)Nc2ccccc2F)cc1,.,56*,.,.,.
CC(C)Nc1ncnc2c1cnn2-c1ccccc1,79*,43,.,4,0.2
Cc1ccc(CSc2nnc(-c3ccc4c(c3)OCO4)o2)cc1,1,27,10,3,1
C/C(Cn1cnc([N+](=O)[O-])n1)=N/NC(=O)COc1c(Cl)cc(Cl)cc1Cl,-6,-3,16,0,1.1
COc1cc(/C=C2/C(=O)c3cccc([N+](=O)[O-])c3C2=O)c(Br)cc1O,64*,19,10,-1,0.4
O=C(N/N=C\c1ccncc1)c1ccccc1O,69*,29,0,2,0.3
Cn1c(N)c(C(=O)COC(=O)c2cc(S(=O)(=O)N3CCOCC3)ccc2F)c(=O)n(C)c1=O,.,64*,.,.,.
O=C(Nc1ccccc1)c1cc(C2CCCN(C(=O)c3ccccc3)C2)on1 (stereo not drawn),.,4,.,.,.
